# Bioassay records: PubChem BioAssay, several laboratories
# RGS4 block = inhibitors of human RGS4; P49798; HEK293 M3R/RGS4 inducible, Fluo-4 calcium flux; hits give high values; triggered by carbachol at its EC20; B-score at 10 µM; actives 0.45% (n = 310,000);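 active = B-score, a plate-corrected calcium signal, over three deviations above library mean, with baseline fluorescence within five deviations of library mean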;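 also: RGS4 expression induced by doxycycline in cells with stable M3 receptor; B-score is computed from the integrated fluorescence ratio over baseline after carbachol; higher B-score means a larger calcium signal and so more RGS4 inhibition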
# Target sequence (P49798 whole entry, looked up): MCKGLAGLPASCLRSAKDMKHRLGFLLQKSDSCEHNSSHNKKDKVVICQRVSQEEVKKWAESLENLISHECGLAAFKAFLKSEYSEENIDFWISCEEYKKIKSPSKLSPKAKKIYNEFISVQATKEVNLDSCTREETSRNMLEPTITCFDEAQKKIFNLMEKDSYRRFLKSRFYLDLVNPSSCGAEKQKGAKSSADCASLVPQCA
# MrgX1 allo act = allosterically activates human MrgX1 receptor signaling; Q96LB2; MrgX1-HEK293, Fluo-4 calcium flux, FDSS; hits give high values; B-score at 10 µM; actives 0.63% (n = 310,000); AID 588675;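 active = plate-corrected calcium response at least 3 library SD above typical, normal starting fluorescence, not activating the receptor alone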;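 also: compound read alongside a low EC10 to EC30 dose of BAM8-22 agonist; peak minus trough fluorescence over baseline measured at the second addition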
# MrgX1 antag = human MrgX1 receptor antagonism, primary screen; Q96LB2; MRGX1-HEK293 calcium flux, Fluo-4, BAM8-22 antagonism; hits give low values; B-score at 10 µM; actives 1.3% (n = 310,000); AID 588676;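 active = calcium-response B-score plate-corrected more than 3 library SD below zero, starting fluorescence within 5 deviations, no agonist response on first addition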;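 also: peak minus trough fluorescence over baseline after final BAM8-22 challenge near maximal dose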
# MrgX1 ag = activates human MrgX1 receptor signaling; Q96LB2; AID 588627; MrgX1-HEK293 cells, Fluo-4 calcium fluorescence, agonist mode; hits give high values; actives 0.44% (n = 310,000); B-score at 10 µM;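 active = calcium response B-score plate-corrected fluorescence ratio at least 3 library SD, with starting fluorescence B-score inside 5 SD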
#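 System: HEK293 cells stably expressing human MrgX1 receptor; Dosing: test compound in the initial addition of three; Schedule: overnight plating, then 30 min 37 °C plus 30 min room-temperature dye loading; Detection: kinetic calcium dye fluorescence, Fluo-4 NW; Controls: per-plate positive and negative controls for Z′ factor.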
# RGS4 act = potentiators or activators of RGS4 | HEK293 M3R/inducible RGS4, carbachol calcium flux Fluo4; hits give low values | B-score at 10 µM | actives 0.92% (n = 310,000);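 active = B-score of the integrated calcium signal more than 4 SD below the library mean, with starting fluorescence not abnormally high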;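 also: negative B-score means reduced calcium response which marks RGS4 activation or potentiation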
#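 System: HEK293 FlpIn-TREx cells, stable M3R, doxycycline-inducible RGS4. Timing: overnight RGS4 induction, 30 min dye load 37 °C, 20 min compound RT. Also added: carbachol, ECmax concentration. Measured by: Fluo4 fluorescence kinetic imaging of calcium. Evaluation: integrated calcium ratio converted to B score.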
# KCC2 mod = modulators of human KCC2 chloride dependent transport | Q9H2X9 | KCC2 cells, thallium flux FluoZin-2 fluorescence | B-score of Tl+ flux slope (higher = more flux/activation; lower = inhibition) at 10 µM | actives 2.2% (n = 190,000);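 active = thallium flux slope and its plate-corrected score both differing from the plate sample mean at a set confidence after two filtering rounds, in either direction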;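 also: slope of fluorescence scaled to starting intensity during 10 to 20 s after thallium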
# The depositor's hits bear a star; i = inactive; · = no result shown; ! = not confirmed by another sample. An excerpt weighted towards active compounds, which were near 4.7% of everything screened.
SMILES,RGS4 block,MrgX1 allo act,MrgX1 antag,MrgX1 ag,RGS4 act,KCC2 mod
CC/C(=N\NC(=O)c1ccccc1)c1c(O)n(C2CCCCC2)c(=O)[nH]c1=O,i,i,i,i,i,·
Cc1nn(Cc2ccccc2)c(C)c1C(=O)NCc1ccccc1,i,i,i,i,i,·
COc1ccc(-n2c(/C=C/c3ccc(O)c(OC)c3)nc3ccccc3c2=O)cc1,i,i,i,i,i,·
CC[n+]1c(/C=C/C=C/c2ccc(N(C)C)cc2)sc2ccccc21,i,i,i,i,i,-0.271
CCS(=O)(=O)NC(C)c1nnc2n1-c1ccc(Br)cc1C(c1ccccc1Cl)=NC2 (stereo unspecified),i,i,i,i,i,·
O=C(O)c1cc[c]([Hg][Cl])cc1,·,13.4*,i,i,·,·
Oc1ccc(-[n+]2c(-c3ccccc3)cc(-c3ccccc3)cc2-c2ccccc2)cc1,i,12.3*,-7.85*,i,-7.23*,·
COc1ccc(CN2C(=O)NC(=O)/C(=C\c3ccco3)C2=O)cc1,i,i,i,i,i,-0.141
COc1ccccc1/C=N/N=C(/N)N[N+](=O)[O-],i,i,-7.7*,i,i,-0.0507
COc1ccc(Cn2c(O)c(C=NCCCn3ccnc3)c(=O)[nH]c2=O)cc1,i,i,i,i,i,·
CC[n+]1c(/C=C/N(C)c2ccccc2)sc2ccc(Cl)cc21,i,i,i,i,-9.53*,-1.66
CC(=O)O[C@H]1CC[C@@]2(C)[C@H](C1)C(=O)C[C@H]1[C@@H]3CC[C@@H]4[C@@H](CN5C[C@@H](C)CC[C@H]5[C@@]4(C)O)[C@@H]3C[C@@H]12,i,i,i,i,-7.04*,·
CC(C)[N+](C)(CCC(C(N)=O)(c1ccccc1)c1ccccc1)C(C)C,i,i,i,i,i,0.303
O=c1[nH]c(Cl)ccc1CN1CCOCC1,i,i,i,i,i,·
OC(Cn1c2ccccc2c2ccccc21)C[n+]1cccc2ccccc21 (stereo unspecified),i,i,i,i,-7.93*,0.0187
CC1=CC2/C=C(\C)CCC(O)C(O)/C=C/C(=O)C23C(=O)NC(CC(C)C)C3C1C (stereo unspecified),i,i,i,i,i,-1.81
Cc1cc(C)cc(N2C(=O)NC(=O)/C(=C\c3cccn3-c3ccc(Cl)cc3)C2=O)c1,i,i,i,i,i,0.00564
CCN1CCN(Cc2ccc(OC(F)(F)F)cc2)CC1,i,i,i,i,i,-1.88
O=C(CCNC(=O)N1C[C@H]2C[C@@H](C1)c1cccc(=O)n1C2)Nc1cccc(Cl)c1,i,i,i,i,i,·
Cn1cc(C(O)CN2CCCCC2)c2ccccc21 (stereo unspecified),i,i,i,i,i,·
CN1Cc2c(c(C#N)c(N)n(C)c2=S)CC1(C)C,i,i,i,i,-9.35*,-0.0881
O=[N+]([O-])c1ccc(N2CCNCC2)cc1N1CCCCCC1,i,11.4*,i,i,i,1.51
CCCCCCOc1ccc(CN2CCN(CC)CC2)cc1,i,i,i,i,-7.14*,-0.174
Cc1ccc(C2CC3CCC(C2)N3Cc2ccccc2F)cc1 (stereo unspecified),i,·,·,·,i,·
COc1cccc(NC2=NCCCS2)c1,i,i,i,i,i,·
O=C(C[N+]12CCC(CC1)C(C(O)(c1ccccc1)c1ccccc1)C2)c1ccc(Br)cc1 (stereo unspecified),i,i,i,i,-10.3*,0.714
CN1CCN(Cc2cc(C(C)(C)C)c(O)c(C(C)(C)C)c2)CC1,i,i,-5.21*,i,i,-0.161
CCC1C=CC=CC[C@H](C)[C@@H](O)[C@](C)(O)C(=O)[C@@H](C)[C@H](O)[C@@H](C)C(=O)[C@H](C)[C@@H](O)[C@H](C)C=CC(=O)OC2[C@@H](C)C(CC1)OC1(CC[C@@H](C)C(C[C@H](C)O)O1)[C@@H]2C (stereo partly specified),·,i,-4.83*,i,·,·
Oc1cc(Cl)ccc1Oc1ccc(Cl)cc1Cl,i,i,i,i,-7.06*,·
